pIC50: −log10 of the molar value. Activity calls are given as the source filed them. No cut-off for these calls is given here.
Tests used:
Lewis lung carcinoma = assay: Antitumor activity against PML knock down mouse LL2 cells transfected with ad-PML allografted in C57Bl/6 mouse assessed as reduction tumor growth at 50 mg/kg, ip administered on day 8 post implantation measured after 20 days; conditions: time 12.0 day
[1] = biological target: T1, Mixed lineage kinase domain-like protein (Homo sapiens) (UniProt Q8NB16); assay: Inhibition of MLKL in human HeLa cells lysate at 10 uM pre incubated for 15 mins followed by ADP acyl phosphate probe addition and measured after 10 mins by LC-MS/MS analysis relative to control; assay type: subcellular; conditions: time 25.0 min
T1 sequence (whole entry): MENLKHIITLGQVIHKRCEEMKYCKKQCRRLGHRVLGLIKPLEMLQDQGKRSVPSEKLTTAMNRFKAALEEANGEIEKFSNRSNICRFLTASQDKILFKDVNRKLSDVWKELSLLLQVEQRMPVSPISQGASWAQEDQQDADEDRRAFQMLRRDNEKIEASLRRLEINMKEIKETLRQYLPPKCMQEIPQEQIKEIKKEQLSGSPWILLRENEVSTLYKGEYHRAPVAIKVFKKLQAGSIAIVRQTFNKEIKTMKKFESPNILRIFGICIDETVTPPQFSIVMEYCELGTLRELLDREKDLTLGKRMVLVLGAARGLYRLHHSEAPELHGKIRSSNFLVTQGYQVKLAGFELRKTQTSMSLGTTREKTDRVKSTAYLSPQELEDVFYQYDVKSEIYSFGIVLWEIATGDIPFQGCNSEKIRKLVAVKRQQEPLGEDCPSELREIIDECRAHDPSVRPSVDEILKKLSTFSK

[2] = biological target: Cyclin-dependent kinase 5 (Homo sapiens, UniProt Q00535); assay: Inhibition of CDK5 in human HeLa cells lysate pre incubated for 15 mins followed by ATP acyl phosphate probe addition and measured after 10 mins by LC-MS/MS analysis; assay type: subcellular
In short: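 KiNativ profiling in HeLa lysate (5 mg/mL total protein). Lysate incubated 15 min with inhibitor at 50, 10, 2, 0.8 or 0 μM. ATP or ADP acylphosphate probe then added (5 μM final) and reacted 10 min. Reaction stopped with urea and analysed by targeted MS, using up to four fragment ions per kinase peptide-probe conjugate. % inhibition taken against untreated lysate. Run in duplicate.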

[3] = biological target: Tyrosine-protein kinase Fer (Homo sapiens, UniProt P16591); assay: Inhibition of FER in human HeLa cells lysate at 50 uM pre incubated for 15 mins followed by ATP acyl phosphate probe addition and measured after 10 mins by LC-MS/MS analysis relative to control; assay type: subcellular; conditions: time 25.0 min
Sequence of Tyrosine-protein kinase Fer (P16591 whole entry, looked up): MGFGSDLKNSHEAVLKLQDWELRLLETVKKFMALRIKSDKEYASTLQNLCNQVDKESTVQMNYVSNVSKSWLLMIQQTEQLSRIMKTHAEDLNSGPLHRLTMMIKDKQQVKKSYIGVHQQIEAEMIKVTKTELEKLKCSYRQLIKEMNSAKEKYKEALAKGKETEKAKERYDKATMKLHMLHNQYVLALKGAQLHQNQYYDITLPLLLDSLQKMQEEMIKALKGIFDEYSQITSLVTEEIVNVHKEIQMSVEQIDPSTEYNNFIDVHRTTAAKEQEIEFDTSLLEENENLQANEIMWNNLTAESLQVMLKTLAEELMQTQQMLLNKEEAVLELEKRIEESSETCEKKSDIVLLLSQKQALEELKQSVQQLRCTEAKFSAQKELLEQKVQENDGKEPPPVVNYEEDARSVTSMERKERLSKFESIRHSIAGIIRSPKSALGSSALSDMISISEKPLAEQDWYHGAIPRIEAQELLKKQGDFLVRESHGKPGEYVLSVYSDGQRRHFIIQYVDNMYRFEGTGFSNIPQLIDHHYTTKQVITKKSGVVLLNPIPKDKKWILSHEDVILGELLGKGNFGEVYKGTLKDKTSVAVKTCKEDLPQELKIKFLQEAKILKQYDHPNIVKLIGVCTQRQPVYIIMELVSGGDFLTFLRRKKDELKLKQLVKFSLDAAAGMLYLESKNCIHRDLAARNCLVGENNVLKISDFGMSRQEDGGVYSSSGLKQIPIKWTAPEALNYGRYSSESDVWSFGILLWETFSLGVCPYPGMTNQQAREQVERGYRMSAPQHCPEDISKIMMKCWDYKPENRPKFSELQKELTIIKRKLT

Ephrin type-A receptor 2 = Ephrin type-A receptor 2 (Homo sapiens, UniProt P29317); assay: Inhibition of EphA2 in human HeLa cells lysate pre incubated for 15 mins followed by ATP acyl phosphate probe addition and measured after 10 mins by LC-MS/MS analysis; assay type: subcellular
Sequence of Ephrin type-A receptor 2 (P29317 whole entry): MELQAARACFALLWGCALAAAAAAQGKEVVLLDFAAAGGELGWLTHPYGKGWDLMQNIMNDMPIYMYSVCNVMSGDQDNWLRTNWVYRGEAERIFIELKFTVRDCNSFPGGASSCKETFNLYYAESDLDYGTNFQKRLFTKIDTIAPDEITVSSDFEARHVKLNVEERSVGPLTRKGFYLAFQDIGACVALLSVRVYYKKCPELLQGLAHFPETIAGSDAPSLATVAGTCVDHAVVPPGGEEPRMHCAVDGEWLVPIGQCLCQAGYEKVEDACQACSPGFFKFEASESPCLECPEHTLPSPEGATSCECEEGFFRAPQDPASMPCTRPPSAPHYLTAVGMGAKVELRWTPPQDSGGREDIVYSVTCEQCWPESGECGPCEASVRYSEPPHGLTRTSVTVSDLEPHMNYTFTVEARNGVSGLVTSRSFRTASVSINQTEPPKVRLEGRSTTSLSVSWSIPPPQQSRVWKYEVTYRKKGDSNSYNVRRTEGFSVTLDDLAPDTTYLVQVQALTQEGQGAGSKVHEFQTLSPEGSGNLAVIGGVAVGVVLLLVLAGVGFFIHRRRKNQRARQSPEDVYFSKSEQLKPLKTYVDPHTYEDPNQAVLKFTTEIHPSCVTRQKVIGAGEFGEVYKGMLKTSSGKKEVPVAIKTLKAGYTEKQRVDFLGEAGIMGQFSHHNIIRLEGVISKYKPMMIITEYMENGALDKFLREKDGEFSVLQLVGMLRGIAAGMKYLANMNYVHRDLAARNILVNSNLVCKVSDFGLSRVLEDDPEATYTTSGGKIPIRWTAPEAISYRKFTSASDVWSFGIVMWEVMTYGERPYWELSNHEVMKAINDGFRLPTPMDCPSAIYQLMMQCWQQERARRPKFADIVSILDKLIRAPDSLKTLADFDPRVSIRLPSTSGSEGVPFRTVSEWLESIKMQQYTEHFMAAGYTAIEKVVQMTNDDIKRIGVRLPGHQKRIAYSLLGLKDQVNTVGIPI

[4] = biological target: Cyclin-dependent kinase 16 (Homo sapiens, UniProt Q00536); assay: Inhibition of PCTAIRE1 in human HeLa cells lysate at 10 uM pre incubated for 15 mins followed by ADP acyl phosphate probe addition and measured after 10 mins by LC-MS/MS analysis relative to control; assay type: subcellular; conditions: time 25.0 min
Sequence of Cyclin-dependent kinase 16 (Q00536 whole entry): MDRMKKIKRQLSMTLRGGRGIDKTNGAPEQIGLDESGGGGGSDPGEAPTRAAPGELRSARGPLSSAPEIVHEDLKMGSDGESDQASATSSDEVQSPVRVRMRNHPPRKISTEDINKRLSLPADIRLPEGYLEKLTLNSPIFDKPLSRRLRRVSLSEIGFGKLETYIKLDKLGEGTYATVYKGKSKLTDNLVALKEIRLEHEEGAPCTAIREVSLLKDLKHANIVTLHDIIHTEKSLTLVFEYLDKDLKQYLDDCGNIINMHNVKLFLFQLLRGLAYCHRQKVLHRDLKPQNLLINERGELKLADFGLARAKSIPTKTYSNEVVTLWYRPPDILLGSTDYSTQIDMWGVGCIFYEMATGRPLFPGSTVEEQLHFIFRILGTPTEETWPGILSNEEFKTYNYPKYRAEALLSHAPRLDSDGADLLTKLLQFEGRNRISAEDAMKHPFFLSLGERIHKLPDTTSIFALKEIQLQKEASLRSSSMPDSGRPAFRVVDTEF

[5] = biological target: T2, EKC/KEOPS complex subunit TP53RK (Homo sapiens) (UniProt Q96S44); assay: Inhibition of PRPK in human HeLa cells lysate at 50 uM pre incubated for 15 mins followed by ADP acyl phosphate probe addition and measured after 10 mins by LC-MS/MS analysis relative to control; assay type: subcellular; conditions: time 25.0 min
T2 sequence (whole entry): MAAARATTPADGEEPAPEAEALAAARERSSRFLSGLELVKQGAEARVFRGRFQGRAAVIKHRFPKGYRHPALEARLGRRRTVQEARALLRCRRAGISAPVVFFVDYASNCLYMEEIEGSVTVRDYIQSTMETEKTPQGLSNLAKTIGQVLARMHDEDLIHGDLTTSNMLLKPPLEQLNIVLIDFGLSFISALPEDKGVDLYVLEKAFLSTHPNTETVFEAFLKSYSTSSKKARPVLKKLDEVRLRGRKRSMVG

[6] = biological target: Interferon-induced, double-stranded RNA-activated protein kinase (Homo sapiens, UniProt P19525); assay: Inhibition of PKR in human HeLa cells lysate at 50 uM pre incubated for 15 mins followed by ADP acyl phosphate probe addition and measured after 10 mins by LC-MS/MS analysis relative to control; assay type: subcellular; conditions: time 25.0 min
Sequence of Interferon-induced, double-stranded RNA-activated protein kinase (P19525 whole entry): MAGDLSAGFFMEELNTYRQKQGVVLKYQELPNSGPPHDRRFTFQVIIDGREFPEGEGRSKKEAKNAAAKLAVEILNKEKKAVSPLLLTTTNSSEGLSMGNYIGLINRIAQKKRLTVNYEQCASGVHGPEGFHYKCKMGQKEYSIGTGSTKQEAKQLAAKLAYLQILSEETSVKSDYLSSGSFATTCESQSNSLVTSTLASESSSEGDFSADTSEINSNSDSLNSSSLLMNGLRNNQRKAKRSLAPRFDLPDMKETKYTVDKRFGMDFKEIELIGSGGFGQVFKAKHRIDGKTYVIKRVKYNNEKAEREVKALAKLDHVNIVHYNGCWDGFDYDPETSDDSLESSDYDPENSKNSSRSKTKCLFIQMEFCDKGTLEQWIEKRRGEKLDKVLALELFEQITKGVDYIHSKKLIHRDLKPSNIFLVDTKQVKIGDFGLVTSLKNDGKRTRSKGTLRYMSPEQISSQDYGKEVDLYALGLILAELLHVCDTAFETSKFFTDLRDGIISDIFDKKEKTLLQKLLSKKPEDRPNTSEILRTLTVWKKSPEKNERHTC

[7] = biological target: EKC/KEOPS complex subunit TP53RK (Homo sapiens, UniProt Q96S44); assay: Inhibition of PRPK in human HeLa cells lysate pre incubated for 15 mins followed by ATP acyl phosphate probe addition and measured after 10 mins by LC-MS/MS analysis; assay type: subcellular
[8] = Inhibition of Wnk1/2/4 in human HeLa cells lysate pre incubated for 15 mins followed by ATP acyl phosphate probe addition and measured after 10 mins by LC-MS/MS analysis; assay type: subcellular
[9] = biological target: Tyrosine-protein kinase JAK1 (Homo sapiens, UniProt P23458); assay: Inhibition of JAK1 domain 2 in human HeLa cells lysate at 10 uM pre incubated for 15 mins followed by ATP acyl phosphate probe addition and measured after 10 mins by LC-MS/MS analysis relative to control; assay type: subcellular; conditions: time 25.0 min
Sequence of Tyrosine-protein kinase JAK1 (P23458 whole entry, the tested form may be a part): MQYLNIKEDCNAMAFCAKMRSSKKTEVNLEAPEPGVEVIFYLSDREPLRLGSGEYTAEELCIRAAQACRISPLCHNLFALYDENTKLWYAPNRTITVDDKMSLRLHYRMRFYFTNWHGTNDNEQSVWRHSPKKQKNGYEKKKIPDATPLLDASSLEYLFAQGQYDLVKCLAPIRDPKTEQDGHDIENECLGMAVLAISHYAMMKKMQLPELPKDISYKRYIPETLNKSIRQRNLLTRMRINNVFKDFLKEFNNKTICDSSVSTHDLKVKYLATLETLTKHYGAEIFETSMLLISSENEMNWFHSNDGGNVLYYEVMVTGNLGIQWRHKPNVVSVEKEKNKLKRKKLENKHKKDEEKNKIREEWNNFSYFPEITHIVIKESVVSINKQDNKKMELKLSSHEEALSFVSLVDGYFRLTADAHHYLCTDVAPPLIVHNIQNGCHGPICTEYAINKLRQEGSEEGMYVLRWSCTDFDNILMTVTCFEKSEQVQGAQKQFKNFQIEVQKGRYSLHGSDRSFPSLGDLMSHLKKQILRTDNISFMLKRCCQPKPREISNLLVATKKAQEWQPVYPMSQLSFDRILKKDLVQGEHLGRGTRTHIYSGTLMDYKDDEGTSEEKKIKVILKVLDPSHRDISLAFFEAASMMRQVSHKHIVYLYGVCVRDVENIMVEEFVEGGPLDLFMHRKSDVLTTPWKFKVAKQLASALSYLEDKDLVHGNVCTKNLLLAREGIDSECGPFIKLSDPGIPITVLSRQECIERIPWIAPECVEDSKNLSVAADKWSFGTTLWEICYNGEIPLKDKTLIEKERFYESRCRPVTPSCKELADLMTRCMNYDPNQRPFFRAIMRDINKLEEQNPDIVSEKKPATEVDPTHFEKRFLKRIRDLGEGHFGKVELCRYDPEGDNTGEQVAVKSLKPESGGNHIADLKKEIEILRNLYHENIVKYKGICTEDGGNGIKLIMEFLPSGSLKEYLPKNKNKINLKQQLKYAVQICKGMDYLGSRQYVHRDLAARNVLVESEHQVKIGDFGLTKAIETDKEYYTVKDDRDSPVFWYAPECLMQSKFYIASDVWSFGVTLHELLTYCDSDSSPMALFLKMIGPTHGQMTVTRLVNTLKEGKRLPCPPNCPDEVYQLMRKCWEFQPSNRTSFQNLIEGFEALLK

[10] = biological target: Microtubule-associated serine/threonine-protein kinase 3 (Homo sapiens, UniProt O60307); assay: Inhibition of MAST3 in human HeLa cells lysate at 2 uM pre incubated for 15 mins followed by ATP acyl phosphate probe addition and measured after 10 mins by LC-MS/MS analysis relative to control; assay type: subcellular; conditions: time 25.0 min
[11] = biological target: Serine/threonine-protein kinase SMG1 (Homo sapiens, UniProt Q96Q15); assay: Inhibition of SMG1 in human HeLa cells lysate at 10 uM pre incubated for 15 mins followed by ATP acyl phosphate probe addition and measured after 10 mins by LC-MS/MS analysis relative to control; assay type: subcellular; conditions: time 25.0 min
[12] = biological target: Mitogen-activated protein kinase 14 (Homo sapiens, UniProt Q16539); assay: Inhibition of P38alpha interaction site in human HeLa cells lysate at 2 uM pre incubated for 15 mins followed by ATP acyl phosphate probe addition and measured after 10 mins by LC-MS/MS analysis relative to control; assay type: subcellular; conditions: time 25.0 min
Sequence of Mitogen-activated protein kinase 14 (Q16539 whole entry): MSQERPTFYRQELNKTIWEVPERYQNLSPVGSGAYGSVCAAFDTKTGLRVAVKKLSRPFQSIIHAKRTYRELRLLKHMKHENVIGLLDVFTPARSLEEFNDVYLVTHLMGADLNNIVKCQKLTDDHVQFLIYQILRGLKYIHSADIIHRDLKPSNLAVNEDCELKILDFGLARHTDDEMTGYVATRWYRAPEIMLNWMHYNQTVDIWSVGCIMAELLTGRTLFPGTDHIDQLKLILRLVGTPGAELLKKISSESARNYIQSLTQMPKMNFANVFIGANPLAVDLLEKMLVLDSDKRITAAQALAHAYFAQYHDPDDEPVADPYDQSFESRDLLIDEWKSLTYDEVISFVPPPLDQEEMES

[13] = biological target: Serine/threonine-protein kinase 38 (Homo sapiens, UniProt Q15208); assay: Inhibition of NDR1 in human HeLa cells lysate at 2 uM pre incubated for 15 mins followed by ATP acyl phosphate probe addition and measured after 10 mins by LC-MS/MS analysis relative to control; assay type: subcellular; conditions: time 25.0 min
Sequence of Serine/threonine-protein kinase 38 (Q15208 2-465 limits assumed): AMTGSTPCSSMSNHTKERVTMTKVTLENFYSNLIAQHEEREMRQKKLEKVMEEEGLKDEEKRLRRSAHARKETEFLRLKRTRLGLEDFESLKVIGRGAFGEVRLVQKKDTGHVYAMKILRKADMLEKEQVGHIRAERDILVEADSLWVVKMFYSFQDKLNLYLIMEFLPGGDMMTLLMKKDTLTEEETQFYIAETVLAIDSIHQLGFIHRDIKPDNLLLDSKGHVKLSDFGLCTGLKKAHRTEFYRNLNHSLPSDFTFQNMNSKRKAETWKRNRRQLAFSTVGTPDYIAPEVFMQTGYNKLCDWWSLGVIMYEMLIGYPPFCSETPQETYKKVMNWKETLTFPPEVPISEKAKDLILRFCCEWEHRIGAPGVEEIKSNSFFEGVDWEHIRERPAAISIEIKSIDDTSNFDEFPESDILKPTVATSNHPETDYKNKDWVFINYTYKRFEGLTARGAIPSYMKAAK

[14] = Inhibition of MAP3K2/3 in human HeLa cells lysate at 10 uM pre incubated for 15 mins followed by ATP acyl phosphate probe addition and measured after 10 mins by LC-MS/MS analysis relative to control; conditions: 25 min, condition cancer
[15] = biological target: Mitogen-activated protein kinase kinase kinase 4 (Homo sapiens, UniProt Q9Y6R4); assay: Inhibition of MAP3K4 in human HeLa cells lysate pre incubated for 15 mins followed by ATP acyl phosphate probe addition and measured after 10 mins by LC-MS/MS analysis; assay type: subcellular
[16] = biological target: Mixed lineage kinase domain-like protein (Homo sapiens, UniProt Q8NB16); assay: Inhibition of MLKL in human HeLa cells lysate pre incubated for 15 mins followed by ATP acyl phosphate probe addition and measured after 10 mins by LC-MS/MS analysis; assay type: subcellular
[17] = Cmax in Sprague-Dawley rat at 1 mg/kg, iv measured up to 8 hrs by LC-MS/MS analysis; assay type: ADME, organism-based; conditions: in vivo

With `CCOc1cc(N2CCC(O)CC2)ccc1Nc1ncc2c(n1)N(C)c1ccccc1C(=O)N2C` the Activity (Lewis lung carcinoma) was “Active”, the inhibition [1] was 12% and the pIC50 [2] was less than 4.30. It also gave an inhibition [3] of 14.8%, a pIC50 (Ephrin type-A receptor 2) of less than 4.30 and an inhibition [4] of 20.8%. It also gave an inhibition [5] of 15.7%, an inhibition [6] of -8.7% and a pIC50 [7] of less than 4.30. For the same compound, the pIC50 [8] was less than 4.30, the inhibition [9] was -5.7% and the inhibition [10] was 2%. It also gave an inhibition [11] of 3.9%, an inhibition [12] of -9.5% and an inhibition [13] of -4.3%. The inhibition at 10 µM [14] was -7.8%, the pIC50 [15] was less than 4.30 and the pIC50 [16] was less than 4.30. It also gave a Cmax [17] of 927 nM.

Reference: ChEMBL document CHEMBL5661979, “Pharmacological inhibition of BMK1 suppresses tumor growth through promyelocytic leukemia protein” (Cancer Cell, 2010)
